STEP inh = inhibitors of human striatal-enriched phosphatase STEP | P54829 | recombinant STEP, OMFP fluorogenic substrate, fluorescence | inhibition, % at 20 µM | 360,000 tested, 0.25% active;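 active = inhibition at 20 µM, scaled per plate between control wells, above about 37%, limit read from the data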
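System: STEP phosphatase, cell-free reaction; Buffer or medium: Bis-Tris pH 6.0 buffer with DTT, detergent; Incubation: 20 min at room temperature, dark; Measured by: fluorescence, 480/540 nm.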
SUMO1 PPI mod = alters human SUMO1 binding to SIM partners | P63165 | SUMO1 binding to a labelled peptide, TR-FRET, 1 h | inhibition, % at 20 µM | 360,000 tested, 0.33% active; in the data active = inhibition above about 37%
DNMT1 block = inhibitors of human DNMT1. P26358. 360,000 tested, 0.83% active. inhibition (reported as % activation of signal), % at 10 µM. DNMT1 molecular beacon, Hinp1I cleavage, fluorescence; in the data active = inhibition above about 50%
Scp-1 inhibitor = blocks human Scp-1 phosphatase activity; Q9GZU7; Recombinant Scp1, phosphopeptide, malachite green phosphate absorbance; inhibition, % at 20 µM; 340,000 tested, 0.88% active; AID 493091;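 active = inhibition above about 50% at 20 µM, limit read from the data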
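assay system = SCP-1 phosphatase catalytic domain, residues 76-261 | buffer or medium = 50 mM Tris acetate pH 5.5, 0.005% Tween-20, 10 mM MgCl2 | incubation = enzyme reaction 45 min at room temperature, colour 5 min, stabilisation 30 min | signal = Phosphate-binding colour reagent, absorbance read at 630 nm | measure = % inhibition at 20 µM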
NadD inh = inhibitors of Staphylococcus aureus NadD | 360,000 tested, 0.78% active | purified NadD enzyme, colorimetric absorbance read-out | AID 602399 | inhibition, % at 20 µM; in the data active = inhibition above about 26%
LMPTP inh = blocks human LMPTP phosphatase; P24666; recombinant LMPTP-A, OMFP fluorogenic substrate, fluorescence intensity; inhibition, % at 20 µM; 360,000 tested, 0.22% active; AID 651560;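 active = compounds that cut the enzyme signal by at least half of the control window in the single-dose screen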
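test system = LMPTP-A | amount = 0.625 nM LMPTP-A final | reagent = fluorogenic phosphatase substrate OMFP at 400 µM final | incubation = 50 min at room temperature | benchmarks = no-enzyme low control, uninhibited high control | medium = Bis-Tris pH 6.0, DTT, detergent | signal = fluorescence intensity of OMFP turnover product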
Numbers stand for hits; - = inactive; . = not tested or not shown; ! = not confirmed by another sample. Hits are enriched below; roughly 2.3% of the tested compounds scored in any of these assays.

SMILES	STEP inh	SUMO1 PPI mod	DNMT1 block	Scp-1 inhibitor	NadD inh	LMPTP inh
CCOc1ccc(CN(C)C(=O)CNC(=O)c2cc(OC)c(OC)c(OC)c2)cc1	-	-	-	-	-	-
CC(=O)c1cnc(N(C)C)s1	-	-	-	-	-	-
Cc1nc(N)nc(N)c1/C=C/C(C)(C)c1ccc(Cl)cc1	-	-	-	-	-	81
COc1cc(/C=C2/C(C)=C(C#N)c3nc(N)c(C#N)c(C)c32)ccc1OCC(=O)O	.	.	.	-	.	.
O=[N+]([O-])c1cc([N+](=O)[O-])c2oc(-c3ccccc3)c(Br)c2c1O	-	43	-	-	-	-
COCCOC(=O)c1[nH]c2c(c1C)C(=O)CC(c1ccc(N(C)C)cc1)C2 (centres undefined)	-	-	-	-	-	-
Cc1cc(C=C2C(=O)c3ccccc3C2=O)c(C)n1C	-	52	-	-	-	-
CC(=O)N1C[C@H]2CON(C)[C@H]2C[C@H]1c1cccc(-c2ccccc2C)c1	-	-	-	-	-	-
CC1CCN(C2=NN3C(=N)/C(=C\c4ccc(OC(=O)c5ccco5)cc4)C(=O)N=C3S2)CC1	-	-	-	-	37	-
CSc1ccccc1NC(=O)Cn1nc([N+](=O)[O-])cc1C	-	-	-	-	-	-
O=C(NCCCc1ccccc1)c1cccc(NC(=O)C2CCCC2)c1	-	-	-	-	-	-
O=C(CN(c1cccc(Br)c1)S(=O)(=O)c1ccccc1)N/N=C/c1cc([N+](=O)[O-])ccc1O	-	-	-	-	47	-
O=C(NCc1ccco1)c1ccc(CS(=O)(=O)c2cccc(C(F)(F)F)c2)o1	-	55	-	-	-	-
COC(=O)C1=C(C)N(Cc2ccccc2)C(=NCc2ccccc2)N[C@H]1c1cccc(F)c1	-	-	-	-	-	-
CCOc1ccc(C(C(=O)NC2CCCCC2)N(CCOC)C(=O)c2snc(C(N)=O)c2N)cc1 (centres undefined)	-	-	-	-	-	-
Cc1ccc(F)c(Cn2cnc3c(cnn3C(C)(C)C)c2=O)c1Cl	-	-	-	-	-	-
CCCCCCCCCCCCCCCC[n+]1cccc(C(=O)N(CC)CC)c1	-	38!	-	-	-	-
COc1ccc(NC(=O)Nc2ccc3c(c2)C(=O)N([C@H](C)CO)C[C@H](C)[C@@H](CN(C)Cc2ccc(Cl)c(Cl)c2)OCCCC[C@@H](C)O3)cc1	-	-	-	.	40	-
COc1ccc(/C=N/NC(=O)c2ccc(COc3ccccc3Cl)o2)cc1	-	-	-	-	-	-
CC(Sc1nc2cc([N+](=O)[O-])ccc2n1-c1ccc(F)cc1)C(=O)NCc1ccc2c(c1)OCO2 (centres undefined)	-	-	-	-	-	-
CC(=O)Oc1cc(C(=O)OCC(=O)N2CCc3ccccc3C2)cc(OC(C)=O)c1OC(C)=O	-	-	-	53	-	-
O=C(O)C(O)c1ccco1 (centres undefined)	53	-	92	77	-	-
COc1ccc(S(=O)(=O)CCC(=O)N2CCN(c3ccc([N+](=O)[O-])cc3)CC2)cc1	-	-	-	-	-	-
COc1ccc2c(c1O)Cc1ccccc1C2=O	-	55	-	-	-	-
COc1ccc(CCC(=O)NC(C)C)cc1	-	-	-	-	-	-
SMILES	STEP inh	SUMO1 PPI mod	DNMT1 block	Scp-1 inhibitor	NadD inh	LMPTP inh
O=c1/c(=C\c2cc([N+](=O)[O-])cc([N+](=O)[O-])c2O)sc2nc3ccccc3n12	-	-	-	80	-	-
O=C1CN(S(=O)(=O)c2cc(Br)ccc2Br)CCN1	-	-	-	-	-	-
CCN1/C(=C/c2ccc3cc(C)ccc3[n+]2CC)Sc2cc(C)ccc21	-	-	-	-	-	50
CC12CCC(O)CC1=CCC1C2CCC2(C)c3[nH]ncc3CC12 (centres undefined)	-	-	-	-	-	-
Cc1nc(S/C(=C/c2ccc(-c3ccc(C(=O)O)cc3)o2)C(=O)O)n[nH]1	-	-	-	75	-	-
CC1=N/C(=C/c2ccco2)C(=O)O1	-	-	93	57	-	-
Cc1c(CCC(=O)O)c(=O)oc2cc3occ(-c4ccc(Cl)cc4)c3cc12	-	-	-	-	-	-
COc1ccc2[nH]c3c(=O)n(/N=C/c4ccc(OC)c(CN5CCCC5)c4)c(C)nc3c2c1	-	66	-	-	-	-
CCc1ccc(CNc2ccc(O)cc2)cc1	-	74	75	-	-	-
Cc1nc2ccccc2c(=O)n1/N=C/c1ccc(O)c(O)c1O	-	70	78	-	33	84
COc1ccccc1-c1c(C#N)c(N)nc2c1CCc1ccccc1-2	-	36	-	-	-	-
O=C1CCCN1CCCNc1nc(NCc2ccccc2)nc2ccsc12	-	-	-	.	-	67
O=C(CSc1nnc(-c2ccco2)c(-c2ccco2)n1)Nc1ccccc1	-	77	118	58	-	53
CN(C)c1ncc(C2=C(Cl)C(=O)C(N3CCCC3)=C(Cl)C2=O)s1	-	-	69	-	-	-
C#CCOc1nc(Nc2cccc([N+](=O)[O-])c2)nc(OCC#C)n1	-	46	-	-	-	-
CCN(CC)CCCNC(=O)c1nn2c(C(F)(F)F)cc(-c3ccccc3)nc2c1Cl	-	-	-	-	-	-
O=c1cc(-c2ccc(O)c(O)c2)oc2c1ccc1ccccc12	-	75	-	-	-	-
Cc1cc(NC(=O)CSc2nnc(COc3ccccc3)n2Cc2ccco2)no1	-	-	-	-	-	-
O=C(NNC(=O)c1ncc(Cl)c(Cl)c1Cl)c1ccc(F)cc1	-	-	-	-	-	-
C#CCOCCOCCOCCNc1nc(N2CCN(C(=O)CCCCCCCCCCNC(=O)[C@H](CCCCN)n3cc(C[C@@H](C)CC)nn3)CC2)nc(N2CCN(C(=O)CCCCCCCCCCNC(=O)[C@H](CCCN=C(N)N)n3cc(C[C@@H](C)CC)nn3)CC2)n1	-	72	-	58	64	-
COC(=O)[C@H](NC(=O)c1cc(-c2ccccc2)sc1N)C(C)C	.	-	.	.	.	-
CCOc1ccc(/C=C2\CCCc3c2nc2ccccc2c3C(=O)O)cc1OC	-	-	78	.	-	-
CN(C)CCCn1c2c3ccccc3ccc2c2oc(=O)c3ccccc3c21	-	-	77	-	-	-
COc1ccc(S(=O)(=O)N2CCN3CCCC3C2)cc1 (centres undefined)	-	-	-	-	-	-
c1ccc(CN2CCC(Nc3nc(-c4ccccc4)nc4ccccc34)CC2)cc1	-	-	-	-	-	80
O=c1c2cc(F)ccc2sn1-c1ccc(F)cc1	-	-	-	81	-	-
